Source: PubChem
MEKK2 mut-MEK5: signal of MEK5 binding to mutant human MEKK2 PB1 domain. percent response, % at 10 µM. 290,000 compounds, 0.35% hits. bead flow cytometry, Alexa488-MEK5 binding to MEKK2 mutant; in the data active = percent response above about 24%, passing the limit was not always enough
MEKK2 WT-MEK5: raises or lowers MEK5 binding to wildtype human MEKK2 PB1 domain; Q9Y2U5; bead flow cytometry, Alexa488-MEK5 binding to MEKK2 WT; actives lie on both sides; binding response (% of control), % at 10 µM; 290,000 compounds, 1.1% hits; AID 1531; in the data active = binding response below about 67% or above about 130%
MEKK3 PB1 HTS: modulators (inhibitors or enhancers) of MEK5 binding to human MEKK3 PB1 domain | Q99759 | AID 1529 | 290,000 compounds, 1.4% hits | bead-based flow cytometry, Alexa488-MEK5 binding to MEKK3; actives lie on both sides; 0 = blocked by unlabeled MEK5, 100 = vehicle | binding response (% of control), % at 10 µM;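 active = binding response more than 3 SD above or below the average of its plate-row segment, actives on both sides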;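 also: Alexa488 bead fluorescence after subtracting the streptavidin-only scavenger bead signal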
Target sequence (Q99759 whole entry, looked up, the tested form may be a part): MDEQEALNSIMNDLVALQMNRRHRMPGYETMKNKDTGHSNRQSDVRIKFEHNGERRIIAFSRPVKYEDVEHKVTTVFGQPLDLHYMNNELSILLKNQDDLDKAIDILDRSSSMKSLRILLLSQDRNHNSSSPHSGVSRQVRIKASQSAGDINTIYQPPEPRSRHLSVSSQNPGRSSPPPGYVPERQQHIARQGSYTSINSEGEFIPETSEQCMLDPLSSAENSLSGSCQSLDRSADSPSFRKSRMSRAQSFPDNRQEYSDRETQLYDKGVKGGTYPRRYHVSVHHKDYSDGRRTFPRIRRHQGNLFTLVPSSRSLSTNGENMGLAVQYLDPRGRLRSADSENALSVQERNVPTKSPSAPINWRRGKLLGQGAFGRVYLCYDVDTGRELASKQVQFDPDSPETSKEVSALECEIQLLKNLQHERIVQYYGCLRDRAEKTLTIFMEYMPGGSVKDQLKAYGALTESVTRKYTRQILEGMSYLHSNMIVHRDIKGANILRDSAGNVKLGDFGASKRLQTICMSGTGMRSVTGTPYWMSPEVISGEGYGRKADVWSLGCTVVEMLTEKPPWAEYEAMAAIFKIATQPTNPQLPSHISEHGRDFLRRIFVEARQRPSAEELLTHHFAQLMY
Arrestin-AP2 inh: human beta-arrestin and AP2 interaction inhibition. FITC-arrestin peptide / GST-AP2 beads, flow cytometry; AP2 beta2 appendage carries R879A mutation. inhibition, % at 10 µM. 340,000 compounds, 0.31% hits. AID 504490;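 active = inhibition above a set limit, near 3 SD of compounds lacking own fluorescence, cut at about 54% in these data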;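 also: plate controls were DMSO wells for no effect and 5 µM unlabelled arrestin peptide for full effect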
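System: GST-AP2 R879A glutathione beads; medium: PBS, Tween 20 0.05%, BSA 0.1%; reagent: fluorescein-tagged arrestin peptide at 50 nM final; schedule: pre-incubation 12 min, peptide binding 1 h, room temperature; detection: flow cytometry, FL1 (488/535 nm); read-out: inhibition as reduced fluorescein signal on beads, percent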
MEKK2wt confirm: raises or lowers MEK5 binding to wildtype human MEKK2, retest; binding response (% of control), % at 10 µM; shares compounds with MEKK3 PB1 HTS; 5,900 compounds, 2.4% hits; bead flow cytometry, Alexa488-MEK5 binding to MEKK2 WT; actives lie on both sides; in the data active = binding response below about 16% or above about 210%; inactive = in between
MEKK2mut confirm: signal of MEK5 binding to mutant human MEKK2, retest. bead flow cytometry, Alexa488-MEK5 binding to MEKK2 mutant. 5,900 compounds, 2% hits. percent response, % at 10 µM. shares compounds with MEKK3 PB1 HTS; in the data active = percent response mostly above about 71%, no sharp cut-off; inactive = mostly below about 38%;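 also: higher means compound restores mutant binding toward wildtype level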
MEKK3-MEK5 inh: MEKK3-MEK5 PB1 inhibition, single concentration confirmation. shares compounds with MEKK3 PB1 HTS. bead flow cytometry, Alexa488-MEK5 binding to MEKK3; stronger effect = lower value. binding response (% of control), % at 10 µM. 5,900 compounds, 1.8% hits. AID 1894;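 active = binding response below 72% of control, or above a set upper limit, though filed actives all read lower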;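 also: 100% = DMSO only wells and 0% = binding blocked by excess unlabeled MEK5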
Numbers without * were called inactive; nt = not tested or not shown; + = active, no number; [ ] = remark or other dose. Shown are actives, neighbours in structure and some others; about 2.3% of the full set was active somewhere.

SMILES | MEKK2 mut-MEK5 | MEKK2 WT-MEK5 | MEKK3 PB1 HTS | Arrestin-AP2 inh | MEKK2wt confirm | MEKK2mut confirm | MEKK3-MEK5 inh
OCC1OC(n2cnc3c(SCc4ccccc4)nc(F)nc32)C(O)C1O (configuration not stated) | nt | nt | nt | 2.1 | nt | nt | nt
CN1CCN(C(=O)C2=C[C@H](c3coc4ccccc4c3=O)C[C@H](OCc3ccc(CO)cc3)O2)CC1 | 3.0 | 101.0 | 101.0 | -4.8 | nt | nt | nt
COc1ccc(-c2nsc3c(N4CCCCC4)ncnc23)cc1 | 1.0 | 100.0 | 105.0 | -3.1 | nt | nt | nt
Cc1nc2c3cc(F)ccc3n(Cc3ccc(F)cc3)c2s1 | 0.0 | 111.0 | 144.0* | 16.8 | 93.0 | -5.0 | 96.0
Cc1ccc(C2=NN(S(C)(=O)=O)C(c3ccc4nccnc4c3)C2)cc1 (configuration not stated) | 6.0 | 3.0*[inhibitor] | 94.0 | 0.9 | 92.0 | -11.0 | 89.0
CCCCCOc1ccc(/C(C)=N/NC2=NCCN2)cc1 | 20.0 | 148.0* | 106.0 | 8.7 | 129.0 | 10.0 | 93.0
Cc1cc(-c2csc(N)n2)c(C)n1-c1ccc(Cl)c(Cl)c1 | 1.0 | 109.0 | 153.0* | 8.1 | 101.0 | -4.0 | 101.0
Cc1nn(Cc2ccccc2)c(C)c1NC(=O)CSc1nc(C2CC2)nc2c1cnn2-c1ccccc1 | -1.0 | 101.0 | 103.0 | -1.0 | nt | nt | nt
CC(C)OP(=O)(c1ccccc1)c1ccccc1 | 0.0 | 109.0 | 153.0* | 3.7 | 115.0 | 8.0 | 105.0
COc1ccccc1S(=O)(=O)NCc1ccc(C(=O)NC2CCC(O)CC2)cc1 (configuration not stated) | nt | nt | nt | -7.5 | nt | nt | nt
CCN1C(=O)N(CC)C2C1N(CO)C(=O)N2CO (configuration not stated) | 1.0 | 117.0 | 129.0* | 14.7 | 98.0 | 1.0 | 99.0
COc1ccc(S(=O)(=O)N2CCN(CC(O)COc3ccc(CC#N)cc3)CC2)cc1OC (configuration not stated) | -1.0 | 101.0 | 102.0 | 25.9 | nt | nt | nt
O=C(O)C1=C(C(=O)O)C2C=CC1C2 | nt | nt | nt | 10.2 | nt | nt | nt
COc1ccc(C(=O)COC(=O)C(CC(C)C)N2C(=O)c3ccccc3C2=O)cc1 (configuration not stated) | 2.0 | 99.0 | 100.0 | 18.6 | nt | nt | nt
CCC/C=C1/CCCOC(C(=O)NCCNCCO)(C(F)(F)F)C1 (configuration not stated) | -7.0 | 81.0 | 71.0*[inhibitor] | 16.9 | 97.0 | 3.0 | 97.0
O=C(CCC(=O)CCN1CCCCC1)CCN1CCCCC1 | 32.0 | 175.0* | 102.0 | 1.5 | 136.0 | 14.0 | 97.0
CCc1cccc(C)c1NC(=S)NCC(c1cccnc1)N1CCOCC1 (configuration not stated) | 0.0 | 106.0 | 144.0* | 0.0 | 100.0 | 0.0 | 103.0
COc1ccc(C[C@H]2CN3C(=NC[C@@H]3Cc3ccc(O)cc3)N2CCNC(=O)c2ccc(C)c(Br)c2)cc1 | 96.0* | 247.0* | 111.0 | 6.0 | 196.0 | 48.0 | 109.0
Cc1cc2cc(CNC(=O)c3cc4ccccc4o3)ccc2n1C | -9.0 | nt | 45.0*[inhibitor] | nt | 57.0 | -19.0 | 75.0
Cc1ccc(NC(=O)CSC(C)C(=O)OCC(=O)N2CCN(C(=O)c3ccco3)CC2)cc1 (configuration not stated) | nt | nt | nt | -6.6 | nt | nt | nt
COc1ccc2[nH]c3c(=O)n(N)c(C)nc3c2c1 | 1.0 | 107.0 | 136.0* | 13.4 | 104.0 | 2.0 | 105.0
C=CCOc1cccc(C(=O)N2CCCC(Nc3ccc4c(c3)OCCO4)C2)c1 (configuration not stated) | 8.0 | 107.0 | 100.0 | 21.9 | nt | nt | nt
CN(C1CCCCC1)S(=O)(=O)c1ccc(-c2ccccn2)s1 | -5.0 | 98.0 | 100.0 | 31.1 | nt | nt | nt
CCOc1cc(CNCC(C)C)cc(Cl)c1OCc1ccccc1 | 2.0 | 121.0 | 110.0 | -86.2 | nt | nt | nt
CC(OC(=O)C1CSC2(c3ccc(F)cc3)CCC(=O)N12)C(=O)NC(N)=O (configuration not stated) | 0.0 | 98.0 | 99.0 | 3.6 | nt | nt | nt
SMILES | MEKK2 mut-MEK5 | MEKK2 WT-MEK5 | MEKK3 PB1 HTS | Arrestin-AP2 inh | MEKK2wt confirm | MEKK2mut confirm | MEKK3-MEK5 inh
CCN(CC)c1nc(OCCNC(=O)Nc2ccccc2)nc(N(CC)CC)n1 | 24.0* | 118.0 | 111.0 | 0.7 | 95.0 | -9.0 | 96.0
CC(=O)Nc1cc(=O)c2cccnc2[nH]1 | nt | nt | nt | 7.8 | nt | nt | nt
O=C1CCCCC1(O)Cc1ccc2c(c1)OCO2 (configuration not stated) | nt | nt | nt | -13.9 | nt | nt | nt
CC(C)c1ccc(N(C)C(=O)Cc2c(C(=O)O)n(C)c3ccccc23)cc1 | -15.0 | -1.0*[inhibitor] | 1.0*[inhibitor] | 12.9 | 100.0 | 1.0 | 100.0
Cn1c(CNC(=O)CCNC(=O)c2ccccc2)cc(=O)n(C)c1=O | 2.0 | 102.0 | 103.0 | -1.3 | nt | nt | nt
O=C(CCC(NC(=O)OCc1ccccc1)C(=O)OCC(=O)N1CCCCC1)OCC(=O)N1CCCCC1 (configuration not stated) | -4.0 | 84.0 | 86.0 | 1.4 | nt | nt | nt
Oc1ccc(-n2cnnn2)cc1 | -5.0 | 77.0 | 71.0*[inhibitor] | 0.9 | 104.0 | 9.0 | 105.0
COc1cccc(N2CCN(C(=O)NC3CCCCC3)CC2)c1 | 4.0 | 106.0 | 104.0 | 12.8 | nt | nt | nt
Cc1cc(N/N=C/c2ccc(Cl)cc2)nc(NCc2ccccc2)n1 | 54.0* | 186.0* | 107.0 | 4.8 | 173.0 | 51.0 | 110.0
CC1CN(c2ccc([N+](=O)[O-])c(NCCOc3ccc(Cl)cc3)c2)CC(C)N1 (configuration not stated) | 48.0* | 222.0* | 109.0 | 2.8 | 163.0 | 31.0 | 103.0
Cc1ccc(C)c(N2CCN(CCCNC(=O)Cn3cccc3C(=O)c3ccccc3)CC2)c1 | 45.0 | 176.0* | 111.0 | 1.5 | 129.0 | 13.0 | 104.0
Cc1ccc(Cl)cc1N1CCN(C(=O)CSc2ccsc2[N+](=O)[O-])CC1 | 0.0 | 102.0 | 133.0* | -3.8 | 94.0 | -7.0 | 95.0
COc1ccc(/C=C2\N=C(C)N(c3ccc4ccccc4c3)C2=O)cc1OC | 2.0 | 102.0 | 208.0* | 1.3 | 96.0 | -4.0 | 101.0
CCOc1ccccc1-n1c(SCC(=O)N2CCCc3ccccc32)nnc1-c1cccnc1 | -1.0 | 104.0 | 132.0* | -8.3 | 112.0 | 4.0 | 105.0
CC(=O)c1ccc(NC(=S)Nc2ccc3[nH]c(=O)[nH]c3c2)cc1 | -19.0 | 7.0*[inhibitor] | 5.0*[inhibitor] | 10.8 | 109.0 | -2.0 | 104.0
COc1ccc(S(=O)(=O)N2CCOC23CCN(S(C)(=O)=O)CC3)cc1 | nt | nt | nt | -5.1 | nt | nt | nt
Cc1cc(C)cc(NS(=O)(=O)c2cccs2)c1 | 3.0 | 104.0 | 103.0 | -12.2 | nt | nt | nt
CC(C)C1C(c2ccccc2)N(C)C(c2ccccc2)CC1(O)c1ccccc1 (configuration not stated) | 9.0 | 129.0 | 99.0 | -7.4 | nt | nt | nt
Cc1ccc(C2=NN(C(=O)CSc3nccn3C)C(c3ccco3)C2)cc1 (configuration not stated) | 4.0 | 106.0 | 100.0 | -10.4 | nt | nt | nt
O=C1CCC([N+](=O)[O-])C(c2cc3c(cc2Br)OCO3)N1 (configuration not stated) | 2.0 | 108.0 | 156.0* | 7.4 | 124.0 | 8.0 | 113.0
CCN(CC)c1ccc(NC(=O)CN2CCN(CC(=O)Nc3ccccc3F)CC2)cc1 | 13.0 | 124.0 | 122.0* | -0.6 | 104.0 | 2.0 | 97.0
